Assay results from ChEMBL document CHEMBL3997808 (J Med Chem, 2017).

What was measured:
[1] = Fraction unbound in rat blood; format: ADME, tissue-based
[2] = Stability in cynomolgus monkey microsomes measured up to 45 mins; format: ADME, Macaca fascicularis, Microsome; settings: 0.75 h
[3] = Fraction unbound in dog blood; format: ADME, tissue-based, Canis lupus familiaris
[4] = Drug metabolism in cynomolgus monkey hepatocytes assessed as glucuronide metabolite M553 formation at 10 uM measured up to 4 hrs; format: ADME, cell-based, Macaca fascicularis, Hepatocyte
Outline: (§1)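 Compound at 10 μM was incubated with hepatocyte suspensions at 1 million cells/mL. Incubation ran at 37°C under 5% CO2:95% O2 for up to 4 h.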

[5] = Drug metabolism in human hepatocytes assessed as glucuronide metabolite M553 formation at 10 uM measured up to 4 hrs; format: ADME, cell-based, Hepatocyte; outline: as §1
[6] = Stability in human microsomes measured up to 45 mins; format: ADME, Microsome; settings: 0.75 h
[7] = Half-life in rat at 1.1 mg/kg, iv; format: ADME, organism-based; settings: in vivo
[8] = system: Heart; experiment: Drug uptake in Han Wistar rat heart at 2 mg/kg, iv administered as 4 hrs infusion; format: ADME, organism-based; settings: in vivo
Outline: (§2)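 Rats received a 4 h iv infusion, after which terminal tissue samples were collected. Parent drug concentrations were measured in each tissue and compared with blood levels.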

[9] = Tmax in rat at 2.1 mg/kg, po; format: ADME, organism-based; settings: in vivo
[10] = Drug metabolism in cynomolgus monkey hepatocytes assessed as 5-(hydroxy(phenyl)methyl)-N-((S)-5-methyl-4-oxo-2,3,4,5-tetrahydrobenzo[b][1,4]oxazepin-3-yl)-1H-1,2,4-triazole-3-carboxamide formation at 10 uM measured up to 4 hrs; format: ADME, cell-based, Macaca fascicularis, Hepatocyte; outline: as §1
[11] = Clearance in cynomolgus monkey at 1.2 mg/kg, iv; format: ADME, organism-based, Macaca fascicularis; settings: in vivo
[12] = Drug metabolism in rat hepatocytes assessed as glucuronide metabolite M553 formation at 10 uM measured up to 4 hrs; format: ADME, cell-based, Hepatocyte; outline: as §1
[13] = target: T1, Nuclear receptor subfamily 1 group I member 2 (Homo sapiens, UniProt O75469); experiment: Activation of human PXR; format: ADME
T1 sequence (O75469 whole entry): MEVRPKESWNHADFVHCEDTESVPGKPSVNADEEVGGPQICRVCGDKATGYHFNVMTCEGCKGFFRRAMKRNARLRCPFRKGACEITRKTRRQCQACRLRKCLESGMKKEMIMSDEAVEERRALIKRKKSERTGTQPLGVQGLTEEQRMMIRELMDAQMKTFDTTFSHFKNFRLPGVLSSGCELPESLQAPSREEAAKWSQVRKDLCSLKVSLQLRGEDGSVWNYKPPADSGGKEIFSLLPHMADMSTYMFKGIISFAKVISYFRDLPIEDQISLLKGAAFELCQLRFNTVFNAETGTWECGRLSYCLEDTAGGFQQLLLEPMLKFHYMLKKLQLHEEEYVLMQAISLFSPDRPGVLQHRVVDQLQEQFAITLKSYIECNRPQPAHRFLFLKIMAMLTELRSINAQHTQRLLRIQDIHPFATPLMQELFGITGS

[14] = system: Cynomolgus monkey; experiment: Toxicity in cynomolgus monkey at 2 to 1000 mg/kg, po after 1 month; format: organism-based, Macaca fascicularis; settings: in vivo, 730.5 h
[15] = Lipophilicity, log D of the compound at pH 7.4 by RP-HPLC method; format: physicochemical; settings: buffer
Outline: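 Chromatographic hydrophobicity index (CHI) log D at pH 7.4, calculated from the retention time in a fast-gradient reverse-phase HPLC run.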

[16] = system: Liver; experiment: Drug uptake in Han Wistar rat liver at 2 mg/kg, iv administered as 4 hrs infusion; format: ADME, organism-based; settings: in vivo; outline: as §2
[17] = AUC (0 to infinity) in rat at 2 mg/kg, po; format: ADME, organism-based; design: dose 2 mg/kg, route oral, time infinity; settings: in vivo
[18] = Oral bioavailability in cynomolgus monkey at 1.9 mg/kg; format: ADME, organism-based, Macaca fascicularis; settings: in vivo
[19] = Drug metabolism in human hepatocytes assessed as 5-benzyl-1H-1,2,4-triazole-3-carboxylic acid formation at 10 uM measured up to 4 hrs; format: ADME, cell-based, Hepatocyte; outline: as §1
[20] = Oral bioavailability in rat at 2.1 mg/kg; format: ADME, organism-based; settings: in vivo
[21] = Drug metabolism in human hepatocytes assessed as 5-(hydroxy(phenyl)methyl)-N-((S)-5-methyl-4-oxo-2,3,4,5-tetrahydrobenzo[b][1,4]oxazepin-3-yl)-1H-1,2,4-triazole-3-carboxamide formation at 10 uM measured up to 4 hrs; format: ADME, cell-based, Hepatocyte; outline: as §1
[22] = Tmax in cynomolgus monkey at 1.9 mg/kg, po; format: ADME, organism-based, Macaca fascicularis; settings: in vivo

For CN1C(=O)[C@@H](NC(=O)c2nnc(Cc3ccccc3)[nH]2)COc2ccccc21 [GSK2982772], which fraction unbound [1] is on record?
Its fraction unbound is 0.042.

And the Stability [2]?
Its Stability is “Stable”.

And the fraction unbound [3]?
Its fraction unbound is 0.11.

And the Drug metabolism [4]?
Its Drug metabolism is “Metabolite_Detected”.

What about the Drug metabolism [5] of the same compound?
Its Drug metabolism is “Metabolite_Detected”.

What about the Stability [6] of the same compound?
The Stability was “Stable”.

And the half-life [7]?
Its half-life is 3.9 h.

And the Drug uptake [8]?
The Drug uptake was “Active”.

And the Tmax [9]?
The Tmax was 0.25 h.

What about the Drug metabolism [10] of the same compound?
Its Drug metabolism is “Metabolite_Detected”.

And the clearance [11]?
The clearance was 0.6 L/h/kg.

And the Drug metabolism [12]?
The Drug metabolism was “Metabolite_Detected”.

And the EC50 [13]?
The EC50 was 13 µM.

And the Activity [14]?
Its Activity is “Non-Toxic”.

What about the chromatographic logD [15] of the same compound?
Its chromatographic logD is 3.8.

And the Drug uptake [16]?
Its Drug uptake is “Active”.

What about the AUC(0-inf) [17] of the same compound?
Its AUC(0-inf) is 2.3 µg·h/mL.

And the bioavailability [18]?
Its bioavailability is 86%.

What about the Drug metabolism [19] of the same compound?
Its Drug metabolism is “Metabolite_Detected”.

What about the bioavailability [20] of the same compound?
The bioavailability was 110%.

What about the Drug metabolism [21] of the same compound?
The Drug metabolism was “Metabolite_Detected”.

What about the Tmax [22] of the same compound?
Its Tmax is 1.8 h.
